Source: publication PMC6818095 (Journal of medicinal chemistry, 2014)

Experiments:
σ2 receptor = molecular target: T1, σ2 receptor (Rattus norvegicus, UniProt Q5U3Y7); format: binding; details: for increase of selectivity for σ2 compared to 26 / increase of σ2 binding affinity compared to 26: relative to nonsubstituted 1H-[1,2,3]triazole carboxamide analogue 26; for lower binding affinity for σ2 receptor than corresponding methoxy-substituted congeners: 39e and 39f versus 39b and 39c
T1 sequence (Q5U3Y7 1-176): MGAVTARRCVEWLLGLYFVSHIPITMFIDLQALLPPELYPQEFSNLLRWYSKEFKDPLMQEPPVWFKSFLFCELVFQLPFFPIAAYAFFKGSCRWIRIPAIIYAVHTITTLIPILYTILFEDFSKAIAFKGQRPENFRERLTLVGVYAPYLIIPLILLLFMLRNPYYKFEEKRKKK

[1] = system: EMT-6 murine breast cancer cells; assay: functional assay: cell viability; format: cell-based; details: for cytotoxicity (in words): EMT-6 cells, cell viability assay
Summary of the method: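 EMT-6 murine breast cancer cells grown in DMEM with 10% FBS and penicillin/streptomycin at 37 °C, 5% CO2; seeded 5 × 10^3 cells/well 24 h before dosing. Test compound in DMSO serially diluted in medium (final DMSO ≤1.0%), 24 or 48 h exposure. MTS reagent 1–2 h at 37 °C, A490. Viability relative to untreated cells; EC50 from dose–response curves; triplicate, mean ± SEM of three experiments.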

SMILES | increase of selectivity for σ2 compared to 26 (σ2 receptor) [fold] | increase of σ2 binding affinity compared to 26 (σ2 receptor) [fold] | further results
COc1cccc(Cn2cc(C(=O)NCCCCN3CCc4cc(OC)c(OC)cc4C3)nn2)c1 [39b, N-(4-(6,7-Dimethoxy-3,4-dihydro-1H-isoquinolin-2-yl)butyl)-1-(3-methoxybenzyl)-1H-1,2,3-triazole-4-carboxamide] | 110 | 96 | –
COc1ccc(Cn2cc(C(=O)NCCCCN3CCc4cc(OC)c(OC)cc4C3)nn2)cc1 [39c, N-(4-(6,7-Dimethoxy-3,4-dihydro-1H-isoquinolin-2-yl)butyl)-1-(4-methoxybenzyl)-1H-1,2,3-triazole-4-carboxamide] | 63 | 205 | –
COc1ccc(-n2cc(C(=O)NCCCCN3CCc4cc(OC)c(OC)cc4C3)nn2)cc1 [24f, N-(4-(6,7-Dimethoxy-3,4-dihydro-1H-isoquinolin-2-yl)butyl)-1-(4-methoxyphenyl)-1H-1,2,3-triazole-4-carboxamide] | – | 186 | cytotoxicity (in words) [1]: did not induce cytotoxicity; agonist/antagonist classification at the σ2 receptor ([1]; based on cytotoxicity in EMT-6 cells relative to siramesine): antagonist
COc1cc2c(cc1OC)CN(CCCCNC(=O)c1cn(-c3ccccc3OC)nn1)CC2 [24d, N-(4-(6,7-Dimethoxy-3,4-dihydro-1H-isoquinolin-2-yl)butyl)-1-(2-methoxyphenyl)-1H-1,2,3-triazole-4-carboxamide] | 817 | 682 | –
Fc1ccc(-n2cc(CCCCN3CCC4(CC3)OCc3ccccc34)c3ccccc32)cc1 [siramesine, reference compound] | – | – | cytotoxicity (in words) [1]: potent cytotoxicity
COc1cc2c(cc1OC)CN(CCCCNC(=O)c1cc(-n3cc(CN(C)C)nn3)ccc1OCCF)CC2 [compound 65, N-(4-(6,7-Dimethoxy-3,4-dihydroisoquinolin-2(1H)-yl)butyl)-5-(4-((dimethylamino)methyl)-1H-1,2,3-triazol-1-yl)-2-(2-fluoroethoxy)benzamide] | – | – | σ2 binding affinity lower than lead compound 8 (σ2 receptor; 65 versus lead compound 8): 14 fold; σ2 binding affinity lower than lead compound 9 (σ2 receptor; 65 versus lead compound 9): 89 fold
COc1cccc(-n2cc(C(=O)NCCCCN3CCc4cc(OC)c(OC)cc4C3)nn2)c1 [24e, N-(4-(6,7-Dimethoxy-3,4-dihydro-1H-isoquinolin-2-yl)butyl)-1-(3-methoxyphenyl)-1H-1,2,3-triazole-4-carboxamide] | 629 | 341 | –
COc1cc2c(cc1OC)CN(CCCCNC(=O)c1cn(Cc3cccc(O)c3)nn1)CC2 [39e, N-(4-(6,7-Dimethoxy-3,4-dihydro-1H-isoquinolin-2-yl)butyl)-1-(3-hydroxybenzyl)-1H-1,2,3-triazole-4-carboxamide] | – | – | lower binding affinity for σ2 receptor than corresponding methoxy-substituted congeners (σ2 receptor): 2 fold
COc1cc2c(cc1OC)CN(CCCCNC(=O)c1cn(Cc3ccccc3)nn1)CC2 [39d, 1-Benzyl-N-(4-(6,7-dimethoxy-3,4-dihydro-1H-isoquinolin-2-yl)-butyl)-1H-1,2,3-triazole-4-carboxamide] | 34 | 82 | –
COc1cc2c(cc1OC)CN(CCCCNC(=O)c1cn(Cc3ccc(O)cc3)nn1)CC2 [39f, N-(4-(6,7-Dimethoxy-3,4-dihydro-1H-isoquinolin-2-yl)butyl)-1-(4-hydroxybenzyl)-1H-1,2,3-triazole-4-carboxamide] | – | – | lower binding affinity for σ2 receptor than corresponding methoxy-substituted congeners (σ2 receptor): 2 fold
COc1cccc(Cn2cc(C(=O)NCCN3CCc4cc(OC)c(OC)cc4C3)nn2)c1 [40e, N-(2-(6,7-Dimethoxy-3,4-dihydro-1H-isoquinolin-2-yl)ethyl)-1-(3-methoxybenthyl)-1H-1,2,3-triazole-4-carboxamide] | – | – | σ2 binding affinity lower than the 4-carbon spacer congeners (σ2 receptor; 2-carbon spacer 40a–40f versus 24d–24f and 39a–39c): 20 fold
COc1ccccc1Cn1cc(C(=O)NCCCCN2CCc3cc(OC)c(OC)cc3C2)nn1 [39a, N-(4-(6,7-Dimethoxy-3,4-dihydro-1H-isoquinolin-2-yl)butyl)-1-(2-methoxybenzyl)-1H-1,2,3-triazole-4-carboxamide] | 198 | 105 | –
